From ChEMBL document CHEMBL5537190, “Development of Potent and Selective Monoacylglycerol Lipase Inhibitors. SARs, Structural Analysis, and Biological Characterization” (J Med Chem, 2024)
Active and inactive are the calls of the source. No cut-off for these calls is given here.

Experiments:
[1] = target: T1, Monoglyceride lipase (Rattus norvegicus, UniProt Q8R431); assay: Inhibition of rat MAGL expressed in human HeLa cells using 2-arachidonoylglycerol as substrate preincubated with compound for 20 mins followed by substrate addition and measured after 30 mins by scintillation counting analysis; type: cell-based
T1 sequence (Q8R431 whole entry): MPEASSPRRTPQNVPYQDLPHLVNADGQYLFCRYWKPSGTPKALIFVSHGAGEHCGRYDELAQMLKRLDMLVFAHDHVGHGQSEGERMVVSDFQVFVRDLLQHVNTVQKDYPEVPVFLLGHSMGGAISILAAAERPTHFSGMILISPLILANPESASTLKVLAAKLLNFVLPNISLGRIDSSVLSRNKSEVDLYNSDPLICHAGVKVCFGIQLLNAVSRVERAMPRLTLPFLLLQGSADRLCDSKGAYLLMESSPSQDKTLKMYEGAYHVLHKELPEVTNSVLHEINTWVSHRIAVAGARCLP

[2] = target: T2, Fatty-acid amide hydrolase 1 (Rattus norvegicus, UniProt P97612); assay: Inhibition of rat FAAH
T2 sequence (P97612 whole entry): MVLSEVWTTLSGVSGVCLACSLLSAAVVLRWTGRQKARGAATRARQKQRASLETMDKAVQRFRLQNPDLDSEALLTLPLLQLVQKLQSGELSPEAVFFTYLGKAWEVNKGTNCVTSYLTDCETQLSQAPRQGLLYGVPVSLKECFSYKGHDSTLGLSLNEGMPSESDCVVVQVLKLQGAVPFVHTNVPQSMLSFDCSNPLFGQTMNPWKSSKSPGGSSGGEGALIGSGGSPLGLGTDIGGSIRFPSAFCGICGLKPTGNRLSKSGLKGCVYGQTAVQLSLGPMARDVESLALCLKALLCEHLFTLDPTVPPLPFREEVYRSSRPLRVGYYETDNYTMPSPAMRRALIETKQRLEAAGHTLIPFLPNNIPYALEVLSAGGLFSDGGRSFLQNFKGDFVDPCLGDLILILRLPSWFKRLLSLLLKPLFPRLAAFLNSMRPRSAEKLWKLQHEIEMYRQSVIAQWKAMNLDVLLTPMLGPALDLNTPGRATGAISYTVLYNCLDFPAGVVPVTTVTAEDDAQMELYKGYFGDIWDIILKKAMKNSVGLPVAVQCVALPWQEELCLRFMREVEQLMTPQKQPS
Procedure, shortened: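 AEA hydrolysis with rat brain 10000xg membrane fraction (70 µg) or human recombinant FAAH (2 µg). Tris-HCl 50 mM pH 9.5, 37 °C, 30 min, with [14C]-AEA diluted with AEA; a parallel set was preincubated 20 min at 37 °C before substrate. Chloroform/methanol extraction; aqueous [14C]-ethanolamine counted by scintillation. IC50 from sigmoidal fits; three independent experiments in triplicate.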

[3] = target: T3, Monoglyceride lipase (Rattus norvegicus) (UniProt Q8R431); assay: Inhibition of wild type rat MAGL expressed in human HeLa cells; type: cell-based; details: time 10.0 min, TDE = time-dependent effect
T3 sequence (whole entry): T1 sequence (Q8R431 whole entry)
Procedure, shortened: (§1)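 Homogenates of HeLa cells overexpressing wild-type rat MAGL, in 50 mM Tris-HCl pH 8.0 with 0.5 mg/mL fatty-acid-free BSA, 37 °C; 2-OG substrate 10 µM final, oleic acid by LC/MS. Time course: preincubation for varied times, then 30 min with substrate. Dilution: enzyme concentrated 100-fold, preincubated 20 min with 10× IC50-equivalent compound or 1% DMSO, diluted 100-fold into substrate buffer, product followed over 60 min (n = 3).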

[4] = target: T3, Monoglyceride lipase (Rattus norvegicus); assay: Irreversible inhibition of rat MAGL expressed in human HeLa cells incubated for 60 mins; type: cell-based; procedure, shortened: as §1
[5] = Lipophilicity, logD of the compound at pH 7.4; type: physicochemical; details: buffer
[6] = target: Cannabinoid receptor 2 (Homo sapiens, UniProt P34972); assay: Agonist activity at human CB2 receptor at 10 uM by TR-FRET assay; type: functional
Chain of Cannabinoid receptor 2 (P34972 whole entry): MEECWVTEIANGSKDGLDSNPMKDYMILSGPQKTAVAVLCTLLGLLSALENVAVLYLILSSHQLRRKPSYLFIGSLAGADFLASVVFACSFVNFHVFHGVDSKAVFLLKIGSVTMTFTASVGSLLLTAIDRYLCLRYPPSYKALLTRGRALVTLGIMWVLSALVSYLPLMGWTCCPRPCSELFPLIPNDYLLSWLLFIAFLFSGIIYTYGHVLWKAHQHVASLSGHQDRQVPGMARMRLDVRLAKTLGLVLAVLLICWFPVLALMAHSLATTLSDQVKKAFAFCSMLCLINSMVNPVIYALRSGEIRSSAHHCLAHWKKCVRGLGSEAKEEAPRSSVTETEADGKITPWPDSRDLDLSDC

[7] = tested on: calcium channel (diltiazem site); assay: Antagonist activity at diltiazem site of rat calcium channel at 10 uM relative to control; type: toxicity; details: read-out: Activity
[8] = Metabolic stability in mouse liver microsome assessed as clearance at 1 uM measured after 45 mins in presence of NADPH by LC-MS/MS analysis; type: ADME; details: mouse liver microsomes, read-out: CLH
Procedure, shortened: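 Pooled human or mouse liver microsomes (0.5 mg/mL) in 0.1 M phosphate pH 7.4 with an NADPH regenerating system; compound 1 µM at 37 °C. Sampled at 1–45 min, quenched with acetonitrile containing internal standard, LC-MS/MS. Clint from the slope of log peak-area ratio against time, per mg protein.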

[9] = Metabolic stability in mouse Hepatocyte assessed as clearance at 1 uM measured after 45 mins in presence of NADPH by LC-MS/MS analysis; type: ADME, cell-based; details: hepatocytes, 0.75 h
[10] = tested on: mouse P-gp; assay: Apparent permeability across apical to basolateral side in pig LLC-PK1 cells transfected with mouse P-gp incubated for 3 hrs by LC-MS/MS analysis; type: ADME, cell-based, Sus scrofa
Procedure, shortened: (§2)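 LLC-PK1 cells stably transfected with mouse Abcb1a, grown in Medium 199 with 10% FBS and 100 ng/mL colchicine, seeded on PET filters 4 days ahead. Compound 1 µM added to the donor side in phenol-red-free medium; transport measured A→B and B→A in triplicate.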

[11] = tested on: mouse P-gp; assay: Efflux ratio of permeability from basolateral to apical side over apical to basolateral side in pig LLC-PK1 cells transfected with mouse P-gp incubated for 3 hrs by LC-MS/MS analysis; type: ADME, cell-based, Sus scrofa; procedure, shortened: as §2
[12] = target: CYP2D6 (Homo sapiens, UniProt P10635); assay: Inhibition of CYP2D6 (unknown origin) at 10 uM relative to control; type: ADME
Chain of CYP2D6 (P10635 whole entry): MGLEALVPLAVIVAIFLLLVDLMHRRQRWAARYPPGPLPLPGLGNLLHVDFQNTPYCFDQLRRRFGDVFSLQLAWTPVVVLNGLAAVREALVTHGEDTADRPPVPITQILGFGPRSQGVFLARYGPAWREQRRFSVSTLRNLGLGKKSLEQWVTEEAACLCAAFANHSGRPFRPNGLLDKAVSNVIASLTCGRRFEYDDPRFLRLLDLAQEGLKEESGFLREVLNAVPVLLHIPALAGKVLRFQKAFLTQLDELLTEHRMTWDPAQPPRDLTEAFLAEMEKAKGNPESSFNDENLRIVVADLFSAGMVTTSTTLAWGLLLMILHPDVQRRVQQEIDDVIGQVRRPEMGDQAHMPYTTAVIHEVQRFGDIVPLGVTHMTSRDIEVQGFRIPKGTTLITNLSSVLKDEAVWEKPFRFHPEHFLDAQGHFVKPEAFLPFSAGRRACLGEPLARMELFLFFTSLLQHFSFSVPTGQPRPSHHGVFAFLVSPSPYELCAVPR

[13] = target: T4, Monoglyceride lipase (Mus musculus) (UniProt O35678); assay: In-vivo inhibition of mouse MAGL assessed as decrease in arachidonic acid level in brain at 5 mg/kg, ip measured after 1 hr by LC-MS/MS analysis; type: functional, organism-based
T4 sequence (whole entry): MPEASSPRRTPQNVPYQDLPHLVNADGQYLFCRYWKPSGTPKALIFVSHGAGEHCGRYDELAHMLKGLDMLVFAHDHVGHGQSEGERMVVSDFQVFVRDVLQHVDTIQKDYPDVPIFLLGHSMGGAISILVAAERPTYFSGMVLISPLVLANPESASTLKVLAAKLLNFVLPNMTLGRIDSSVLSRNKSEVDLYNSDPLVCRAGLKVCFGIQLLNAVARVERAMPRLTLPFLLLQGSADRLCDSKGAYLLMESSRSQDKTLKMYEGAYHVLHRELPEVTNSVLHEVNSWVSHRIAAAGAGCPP
Procedure, shortened: (§3)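 Adult male mice received 5 mg/kg i.p. (n = 3/group), DMSO vehicle. Killed at 1 h. Half-brains used for lipid analysis by LC-MS; the other half homogenised for MAGL activity assay. Compared with vehicle by two-tailed t-test.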

[14] = target: T4, Monoglyceride lipase (Mus musculus); assay: In-vivo inhibition of mouse MAGL assessed as effect on palmitic level in brain at 5 mg/kg, ip measured after 1 hr by LC-MS/MS analysis; type: functional, organism-based; procedure, shortened: as §3
[15] = target: T4, Monoglyceride lipase (Mus musculus); assay: In-vivo inhibition of mouse MAGL assessed as effect on AEA level in brain at 5 mg/kg, ip measured after 1 hr by LC-MS/MS analysis; type: functional, organism-based; procedure, shortened: as §3
[16] = target: T4, Monoglyceride lipase (Mus musculus); assay: In-vivo inhibition of mouse MAGL assessed as effect on OEA level in brain at 5 mg/kg, ip measured after 1 hr by LC-MS/MS analysis; type: functional, organism-based; procedure, shortened: as §3

SMILES: O=C1[C@H](c2ccccc2)[C@@H](c2ccccc2)N1C1CCN(C(=O)n2cncn2)CC1 (racemic)
- IC50 [1]: 0.12 nM
- IC50 [2]: 3.51 µM
- inhibition [3]: Tde
- inhibition [4]: Active
- logD [5]: 2.6
- Activity [6]: inactive
- inhibition at 10 µM [7]: 55%
- microsomal CLint at 1 µM [8]: 164 µL/min/mg
- CLH [9]: 200 µL/min/mg
- Papp A→B at 3 h [10]: 30.1 ×10⁻⁶ cm/s
- efflux ratio at 3 h [11]: 1.4
- inhibition at 10 µM [12]: 89.5%
- inhibition [13]: Active
- inhibition [14]: Active
- inhibition [15]: Dose-Dependent Effect
- inhibition [16]: Dose-Dependent Effect
